Test results as given in article PMC6668347 (Bioorganic & medicinal chemistry, 2017).
Blank lines part the entries; values can stand above or below the compound they belong to.

How the values were obtained:
MELK = MELK (Homo sapiens, UniProt Q14680); experiment: MELK kinase activity inhibition; assay type: biochemical; settings: for change of MELK IC50 / activity relative to parent compound 6: weaker than 6 (higher IC50)
LC3B-II = experiment: Autophagy assay; assay type: cell-based; settings: for LC3B-II levels: 4 h, 6 at 5 μM, BafA1 at 100 nM, versus DMSO
Outline: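 MDA-MB-231 or MDA-MB-468 cells in DMEM with 10% FBS at 37 °C, 5% CO2, treated 4 h with test compound or DMSO vehicle. Hypoxia (1% O2) served as the autophagy positive control. Bafilomycin A1 (100 nM) was added 4 h before harvest. Cells were lysed in NP40 buffer with protease and phosphatase inhibitors, run on SDS-PAGE and transferred to PVDF. Blots were probed overnight at 4 °C with anti-LC3B (1:3000), then HRP secondary (1:10,000), with ECL detection of LC3B-I and LC3B-II.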

Bcl-XL = experiment: Western blot of Bcl-XL levels; assay type: cell-based
p21WAF1/CIP1 = experiment: Western blot of p21 levels; assay type: cell-based; settings: 5 μM, from 4 h, sustained over 48 h
MDMX = experiment: Immunoblot of MDMX levels; assay type: cell-based; settings: MDA-MB-231 cells, increasing concentration
Outline: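 MDA-MB-231 cells (DMEM, 10% FBS, 37 °C, 5% CO2) were exposed to rising test compound concentrations. Whole-cell RIPA lysates with protease and phosphatase inhibitors were prepared, and 30 µg protein was resolved by 10% SDS-PAGE and moved to nitrocellulose. Blots were probed with primary antibody overnight at 4 °C, then with IRDye 800 anti-mouse or Alexa Fluor 680 anti-rabbit IgG for 1 h at RT. Bands were read by infrared imaging.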

p53 = experiment: Western blot of p53 levels; assay type: cell-based
phospho STAT3 (Tyr705) = experiment: Western blot of STAT3 phosphorylation; assay type: cell-based
JAK2 = JAK2 (Homo sapiens, UniProt O60674); experiment: JAK kinase activity, JAK2; assay type: biochemical
phospho Akt = experiment: Western blot of Akt phosphorylation; assay type: cell-based
BMX/ETK = target: T1, BMX/ETK (Homo sapiens, UniProt P51813); experiment: Kinase panel IC50, BMX/ETK; assay type: biochemical
T1 sequence (P51813 1-675): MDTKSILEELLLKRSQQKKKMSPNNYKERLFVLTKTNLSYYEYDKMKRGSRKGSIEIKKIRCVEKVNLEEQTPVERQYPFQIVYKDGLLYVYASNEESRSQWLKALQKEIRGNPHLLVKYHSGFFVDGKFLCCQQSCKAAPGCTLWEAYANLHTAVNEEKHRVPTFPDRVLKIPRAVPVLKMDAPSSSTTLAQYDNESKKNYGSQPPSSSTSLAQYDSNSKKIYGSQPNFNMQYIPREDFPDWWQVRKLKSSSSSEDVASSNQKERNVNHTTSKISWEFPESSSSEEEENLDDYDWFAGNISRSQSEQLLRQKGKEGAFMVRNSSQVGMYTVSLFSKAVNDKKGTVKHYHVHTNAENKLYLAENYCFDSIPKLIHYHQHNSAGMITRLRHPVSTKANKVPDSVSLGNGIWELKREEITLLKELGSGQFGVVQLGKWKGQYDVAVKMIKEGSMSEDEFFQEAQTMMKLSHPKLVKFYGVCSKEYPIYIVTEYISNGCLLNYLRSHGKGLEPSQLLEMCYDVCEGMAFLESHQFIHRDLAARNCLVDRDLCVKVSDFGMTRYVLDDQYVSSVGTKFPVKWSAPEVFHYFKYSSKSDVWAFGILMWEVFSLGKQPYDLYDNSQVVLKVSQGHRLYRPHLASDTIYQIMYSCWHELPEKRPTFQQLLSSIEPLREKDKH

JAK1 = JAK1 (Homo sapiens, UniProt P23458); experiment: JAK kinase activity, JAK1; assay type: biochemical
cyclin A2 = experiment: Western blot of cyclin A2 levels; assay type: cell-based; settings: over 48 h
survivin = experiment: Western blot of survivin levels; assay type: cell-based; settings: sustained over 48 h
JAK3 = target: T2, JAK3 (Homo sapiens, UniProt P52333); experiment: JAK kinase activity, JAK3; assay type: biochemical
T2 sequence (P52333 1-1124): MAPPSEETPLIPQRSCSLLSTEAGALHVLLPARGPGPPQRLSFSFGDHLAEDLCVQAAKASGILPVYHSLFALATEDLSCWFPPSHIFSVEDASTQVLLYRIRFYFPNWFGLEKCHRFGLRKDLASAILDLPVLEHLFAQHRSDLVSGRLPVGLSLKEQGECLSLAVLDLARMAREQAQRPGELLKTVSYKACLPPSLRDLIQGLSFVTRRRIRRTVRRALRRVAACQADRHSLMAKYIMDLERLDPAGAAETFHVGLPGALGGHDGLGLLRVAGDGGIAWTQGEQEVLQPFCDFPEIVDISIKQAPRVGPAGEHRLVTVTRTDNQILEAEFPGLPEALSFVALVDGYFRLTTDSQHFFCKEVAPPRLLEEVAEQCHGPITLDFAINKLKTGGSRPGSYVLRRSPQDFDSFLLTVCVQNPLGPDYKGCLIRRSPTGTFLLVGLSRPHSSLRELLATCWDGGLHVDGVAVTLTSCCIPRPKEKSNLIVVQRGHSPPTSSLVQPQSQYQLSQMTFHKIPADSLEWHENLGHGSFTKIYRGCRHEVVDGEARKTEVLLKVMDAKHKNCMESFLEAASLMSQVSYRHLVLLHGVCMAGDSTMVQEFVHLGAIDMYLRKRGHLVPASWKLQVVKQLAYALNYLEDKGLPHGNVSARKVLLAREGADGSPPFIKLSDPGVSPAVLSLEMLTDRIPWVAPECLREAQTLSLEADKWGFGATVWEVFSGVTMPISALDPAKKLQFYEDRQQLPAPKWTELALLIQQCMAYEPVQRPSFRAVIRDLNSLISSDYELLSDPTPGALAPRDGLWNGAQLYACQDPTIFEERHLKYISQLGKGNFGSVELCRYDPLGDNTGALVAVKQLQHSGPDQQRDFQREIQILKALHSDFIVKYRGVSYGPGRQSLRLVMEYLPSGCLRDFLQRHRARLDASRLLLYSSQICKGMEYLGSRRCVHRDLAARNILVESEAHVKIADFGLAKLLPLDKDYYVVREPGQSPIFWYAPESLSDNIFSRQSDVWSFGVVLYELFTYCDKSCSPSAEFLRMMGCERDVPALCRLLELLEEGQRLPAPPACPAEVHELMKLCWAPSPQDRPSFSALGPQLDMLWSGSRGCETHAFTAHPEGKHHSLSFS

phospho p53 (Ser15) = experiment: Western blot of p53 Ser15 phosphorylation; assay type: cell-based; settings: MDA-MB-468 cells, over 48 h

MELK, sequence (Q14680 whole entry): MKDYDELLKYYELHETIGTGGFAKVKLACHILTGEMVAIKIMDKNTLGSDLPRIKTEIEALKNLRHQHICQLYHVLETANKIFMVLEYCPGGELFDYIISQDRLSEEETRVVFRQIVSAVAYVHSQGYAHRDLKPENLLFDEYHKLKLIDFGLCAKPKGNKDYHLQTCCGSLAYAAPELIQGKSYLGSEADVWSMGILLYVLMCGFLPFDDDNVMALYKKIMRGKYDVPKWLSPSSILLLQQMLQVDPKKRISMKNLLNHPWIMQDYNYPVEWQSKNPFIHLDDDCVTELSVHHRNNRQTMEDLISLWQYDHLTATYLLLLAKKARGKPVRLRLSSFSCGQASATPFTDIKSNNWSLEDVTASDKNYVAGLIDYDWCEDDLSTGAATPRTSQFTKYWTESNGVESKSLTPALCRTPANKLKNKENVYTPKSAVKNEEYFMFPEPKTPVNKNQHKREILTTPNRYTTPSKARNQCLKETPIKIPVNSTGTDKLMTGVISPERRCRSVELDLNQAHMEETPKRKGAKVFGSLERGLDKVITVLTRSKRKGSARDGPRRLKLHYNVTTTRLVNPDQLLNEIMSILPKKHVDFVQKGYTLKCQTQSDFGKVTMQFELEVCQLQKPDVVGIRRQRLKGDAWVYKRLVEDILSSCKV
JAK2, sequence (O60674 whole entry): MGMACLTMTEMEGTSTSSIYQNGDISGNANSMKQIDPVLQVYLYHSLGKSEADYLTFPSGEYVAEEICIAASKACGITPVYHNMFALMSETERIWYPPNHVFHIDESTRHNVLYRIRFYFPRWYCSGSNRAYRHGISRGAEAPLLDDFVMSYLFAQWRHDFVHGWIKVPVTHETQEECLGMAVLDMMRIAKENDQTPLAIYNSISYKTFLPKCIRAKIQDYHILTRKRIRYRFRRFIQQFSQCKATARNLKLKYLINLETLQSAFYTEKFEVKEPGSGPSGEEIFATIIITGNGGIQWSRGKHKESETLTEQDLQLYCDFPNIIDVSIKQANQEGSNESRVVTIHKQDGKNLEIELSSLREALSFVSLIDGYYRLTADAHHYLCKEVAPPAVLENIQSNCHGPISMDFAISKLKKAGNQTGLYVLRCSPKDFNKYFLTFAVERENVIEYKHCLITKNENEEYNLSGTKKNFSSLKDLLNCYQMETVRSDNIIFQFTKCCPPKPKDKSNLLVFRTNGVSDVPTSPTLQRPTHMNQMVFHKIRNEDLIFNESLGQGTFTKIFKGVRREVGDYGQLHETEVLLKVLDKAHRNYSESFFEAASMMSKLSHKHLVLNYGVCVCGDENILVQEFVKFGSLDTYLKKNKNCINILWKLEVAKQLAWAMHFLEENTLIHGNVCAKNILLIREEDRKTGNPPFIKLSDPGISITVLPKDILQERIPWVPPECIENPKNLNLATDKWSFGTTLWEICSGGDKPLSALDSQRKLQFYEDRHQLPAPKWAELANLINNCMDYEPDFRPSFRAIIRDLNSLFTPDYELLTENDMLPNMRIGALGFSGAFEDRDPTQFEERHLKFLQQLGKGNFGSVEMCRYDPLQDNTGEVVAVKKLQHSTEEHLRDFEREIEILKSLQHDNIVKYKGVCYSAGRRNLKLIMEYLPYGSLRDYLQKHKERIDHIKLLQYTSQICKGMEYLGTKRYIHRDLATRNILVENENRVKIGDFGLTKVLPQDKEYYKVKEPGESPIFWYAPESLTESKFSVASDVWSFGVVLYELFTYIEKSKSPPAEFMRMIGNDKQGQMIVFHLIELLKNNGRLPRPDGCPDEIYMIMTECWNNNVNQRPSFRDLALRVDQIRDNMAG
JAK1, sequence (P23458 whole entry): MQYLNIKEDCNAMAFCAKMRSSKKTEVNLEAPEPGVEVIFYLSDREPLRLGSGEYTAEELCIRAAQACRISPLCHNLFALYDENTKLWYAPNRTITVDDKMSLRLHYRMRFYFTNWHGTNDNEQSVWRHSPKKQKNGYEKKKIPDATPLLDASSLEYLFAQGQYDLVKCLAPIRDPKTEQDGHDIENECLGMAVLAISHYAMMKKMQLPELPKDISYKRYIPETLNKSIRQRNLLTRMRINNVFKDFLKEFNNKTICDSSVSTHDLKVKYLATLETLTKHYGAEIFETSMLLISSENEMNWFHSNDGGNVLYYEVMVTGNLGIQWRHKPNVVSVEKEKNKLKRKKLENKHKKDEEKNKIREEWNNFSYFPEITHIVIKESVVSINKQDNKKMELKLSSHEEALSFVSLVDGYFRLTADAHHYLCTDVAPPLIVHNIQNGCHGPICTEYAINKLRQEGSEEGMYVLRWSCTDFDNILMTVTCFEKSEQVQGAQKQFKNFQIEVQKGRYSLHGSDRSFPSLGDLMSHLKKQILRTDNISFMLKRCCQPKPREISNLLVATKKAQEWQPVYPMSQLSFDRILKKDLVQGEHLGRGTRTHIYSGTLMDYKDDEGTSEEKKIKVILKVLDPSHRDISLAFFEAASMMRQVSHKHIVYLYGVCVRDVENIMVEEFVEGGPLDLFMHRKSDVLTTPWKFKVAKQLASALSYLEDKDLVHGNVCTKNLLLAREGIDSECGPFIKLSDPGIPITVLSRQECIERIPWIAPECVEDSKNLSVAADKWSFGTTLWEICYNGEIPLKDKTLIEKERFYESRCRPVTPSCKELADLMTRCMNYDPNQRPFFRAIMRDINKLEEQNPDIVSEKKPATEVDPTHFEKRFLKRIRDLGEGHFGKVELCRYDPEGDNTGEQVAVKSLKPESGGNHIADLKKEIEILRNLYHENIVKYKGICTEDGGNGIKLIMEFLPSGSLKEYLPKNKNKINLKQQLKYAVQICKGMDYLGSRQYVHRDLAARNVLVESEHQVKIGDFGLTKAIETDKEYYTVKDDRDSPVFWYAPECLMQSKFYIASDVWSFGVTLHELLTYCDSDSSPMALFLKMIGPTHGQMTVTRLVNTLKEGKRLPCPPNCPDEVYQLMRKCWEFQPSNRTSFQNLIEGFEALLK

change of MELK IC50 / activity relative to parent compound 6 (MELK): little effect
SMILES: CCN(CC)CCCCNc1nc(/C=C/c2c(Cl)cc(Cl)cc2Cl)nc2ccc(N)cc12 [Compound 18, (E)-N^4-(4-(diethylamino)butyl)-2-(2,4,6-trichlorostyryl) quinazoline-4,6-diamine]

change of MELK IC50 / activity relative to parent compound 6 (MELK): twofold reduction
SMILES: Nc1ccc2nc(/C=C/c3ccc(C(F)(F)F)cc3)nc(NCCCN3CCOCC3)c2c1 [Compound 20]

SMILES: CO/C1=C\C(C)=C\[C@@H](C)[C@@H](O)[C@@H](C)C/C(C)=C/C=C/[C@H](OC)[C@@H]([C@@H](C)[C@@H](O)[C@H](C)[C@@]2(O)C[C@@H](O)[C@H](C)[C@@H](C(C)C)O2)OC1=O [BafA1, Bafilomycin A1, reference compound]
LC3B-II levels (LC3B-II; MDA-MB-231 cells): more modest increase | LC3B-II levels (LC3B-II; MDA-MB-468 cells): substantial increase

IC50 (MELK): ~1000 nM | inhibition of JAK kinase activity (JAK2) (JAK2): lack of inhibition | IC50 (BMX/ETK): ~1000 nM | inhibition of JAK kinase activity (JAK1) (JAK1): lack of inhibition | inhibition of JAK kinase activity (JAK3) (JAK3): lack of inhibition
SMILES: CCN(CC)CCCC(C)Nc1nc(/C=C/c2c(Cl)cc(Cl)cc2Cl)nc2ccc(N)cc12 (stereo not shown) [Compound 6, (E)-N^4-(5-(diethylamino)pentan-2-yl)-2-(2,4,6-trichlorostyryl) quinazoline-4,6-diamine]
Bcl-XL expression (Bcl-XL; MDA-MB-231 cells): reduced expression | Bcl-XL expression (Bcl-XL; MDA-MB-468 cells): reduced expression | LC3B-II levels (LC3B-II; MDA-MB-231 cells): pronounced increase | LC3B-II levels (LC3B-II; MDA-MB-468 cells): pronounced increase | autophagic flux (LC3B-II; MDA-MB-468 or MDA-MB-231 cells, LC3B-II not further increased by co-treatment with BafA1): inhibiting autophagic flux | p21WAF1/CIP1 level (p21WAF1/CIP1; MDA-MB-231 cells): up-regulated | p21WAF1/CIP1 level (p21WAF1/CIP1; MDA-MB-468 cells): up-regulated | MDMX levels (MDMX): increase | p53 levels (p53; MDA-MB-231 cells): does not affect | p53 levels (p53; MDA-MB-468 cells, over 48 h): no effect | STAT3 phosphorylation (phospho STAT3 (Tyr705); MDA-MB-231 cells, levels recover more slowly): inhibited | STAT3 phosphorylation (phospho STAT3 (Tyr705); MDA-MB-468 cells): inhibited | STAT3 phosphorylation, time course (phospho STAT3 (Tyr705); MDA-MB-468 cells, at 4 h, levels restored after 8 h): completely inhibited | Akt phosphorylation (phospho Akt): no effect | cyclin A2 level (cyclin A2; MDA-MB-231 cells): down-regulated | cyclin A2 level (cyclin A2; MDA-MB-468 cells): down-regulated | survivin level (survivin; MDA-MB-231 cells): down-regulation | survivin level (survivin; MDA-MB-468 cells): down-regulation | phosphorylation at Ser15 of p53 (phospho p53 (Ser15)): inhibited
